Data: publication PMC2919362 (Chemical biology & drug design, 2010)
Where no end group is shown, it is not given here. The star is where a group is joined. 5FAM = O=C1OC2(c3ccc(O)cc3Oc3cc(O)ccc32)c2ccc(C(=O)*)cc21; Farnesyl = CC(C)=CCC/C(C)=C/CC/C(C)=C/C*

Key:
COS-1 cells = assay: CLSM of peptide uptake in live COS-1 cells; assay type: cell-based, African green monkey; details: 1 μM, 2 h, live cells (Figure 4A)
In short: (§1)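 Live-cell confocal imaging. Cells were seeded at 7.8 × 10^3 cells/cm2 and grown to about 50% confluency (about 24 h), then washed twice with PBS. Peptide (5-Fam labelled) was incubated in serum-free DMEM at 37°C, 5.0% CO2. Nuclei were stained with Hoechst 34580 (1 μg/mL final, last 20 min) and membranes with WGA–Alexa Fluor 594 (5 μg/mL final, last 10 min). Cells were then washed twice and imaged with a 60X objective; emission was read at 520/450/620 nm.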

NIH/3T3 fibroblast cells = assay: CLSM of peptide uptake in live NIH/3T3 fibroblasts; assay type: cell-based, Swiss mouse; details: 1 μM, 2 h, live cells (Figure 4B)
In short: as §1

PC-12 cells [1] = assay: CLSM of peptide uptake in PC-12 differentiated neurons; assay type: cell-based, rat; details: 1 μM, 2 h, live cells (Figure 4D)
In short: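 Neuronal differentiation and imaging. PC-12 cells were seeded at 3.9 × 10^3 cells/cm2 on poly-lysine plates and grown for 24 h. They were serum-starved for 24 h in F12K + 1% HS, then differentiated with 100 ng/mL β-NGF in the same medium for 6–8 days, refreshed every 2 days. Labelled peptide was incubated in F12K + 1% HS at 37°C, 5.0% CO2, with Hoechst 34580 and WGA–Alexa Fluor 594 counterstains. Live cells were imaged by confocal microscopy (60X).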

D1TNC1 astrocytes [2] = assay: CLSM of peptide uptake in live D1TNC1 astrocytes; assay type: cell-based, rat; details: 1 μM, 2 h, live cells (Figure 4C)
In short: as §1

D1TNC1 astrocytes [3] = assay: Flow cytometry of peptide uptake in D1TNC1 astrocytes; assay type: cell-based, rat; details: 1 μM, 2 h, 37°C, trypsinized 15 min, triplicate (Figure 6)
PC-12 cells [4] = assay: Flow cytometry of peptide uptake in PC-12 cells; assay type: cell-based, rat; details: 1 μM, 2 h, 37°C, trypsinized 15 min, triplicate (Figure 6)

Substance	uptake in COS-1 cells (CLSM) (COS-1 cells)	uptake in NIH/3T3 fibroblast cells (CLSM) (NIH/3T3 fibroblast cells)	uptake in PC-12 cells (CLSM) (PC-12 cells [1])	uptake in D1TNC1 astrocytes (CLSM) (D1TNC1 astrocytes [2])	entry into astrocytes compared with HeLa cells (flow cytometry) (D1TNC1 astrocytes [3])	entry into PC12 cells compared with HeLa cells (flow cytometry) (PC-12 cells [4])
5FAM-KKSRRC(Farnesyl)VLS [4b]	moderate uptake	moderate uptake	significant uptake	significant uptake		
5-Fam-KKSRRC(S-decyl)VLS [5b]					efficiency comparable to that observed with HeLa cells	efficiency comparable to that observed with HeLa cells
